KCNQ1 pot: potentiators or activators of human KCNQ1 potassium channel. P51787. CHO-K1 KCNQ1, thallium flux FluxOR fluorescence; active compounds read high. B-score at 10 µM. 310,000 tested, 0.35% active. AID 2648;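 active = fluorescence ratio B-score, a plate-corrected score, at least three library SD, with initial intensity B-score within 5 SD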
Target sequence (P51787 whole entry, looked up): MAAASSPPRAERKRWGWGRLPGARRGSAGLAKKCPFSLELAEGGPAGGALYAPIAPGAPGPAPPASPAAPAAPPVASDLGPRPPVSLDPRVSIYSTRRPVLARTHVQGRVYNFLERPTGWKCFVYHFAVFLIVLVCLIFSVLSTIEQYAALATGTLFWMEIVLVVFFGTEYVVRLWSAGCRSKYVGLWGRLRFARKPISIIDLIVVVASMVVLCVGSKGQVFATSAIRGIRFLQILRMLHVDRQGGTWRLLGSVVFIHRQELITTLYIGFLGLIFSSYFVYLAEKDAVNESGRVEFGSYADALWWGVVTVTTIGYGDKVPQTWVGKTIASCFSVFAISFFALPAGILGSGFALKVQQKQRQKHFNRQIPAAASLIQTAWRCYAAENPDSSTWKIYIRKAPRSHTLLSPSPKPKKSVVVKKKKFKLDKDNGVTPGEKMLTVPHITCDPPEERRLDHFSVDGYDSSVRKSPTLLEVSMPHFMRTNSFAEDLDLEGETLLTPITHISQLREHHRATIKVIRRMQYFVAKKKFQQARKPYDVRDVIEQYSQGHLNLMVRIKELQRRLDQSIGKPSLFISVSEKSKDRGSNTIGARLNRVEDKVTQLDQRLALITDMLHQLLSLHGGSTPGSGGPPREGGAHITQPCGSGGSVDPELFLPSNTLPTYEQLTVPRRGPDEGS
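Assay system: CHO-K1 cells stably expressing KCNQ1. Medium: assay buffer for compound exposure, DMSO matched across wells. Timing: 37 °C overnight plating, 90-min dark dye load, 20-min compound pretreatment. Signal: kinetic FluxOR fluorescence, 10 s baseline plus 110 s post-stimulus.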
KCNQ1 inh: inhibitors of human KCNQ1 potassium channel; B-score at 10 µM; P51787; 310,000 tested, 1.3% active; AID 2642; CHO-K1 KCNQ1, FluxOR thallium flux fluorescence; active compounds read high;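 active = compounds whose thallium flux B-score, printed positive for inhibition, exceeds three library SD while starting fluorescence stays within three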;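 note: channel opened by potassium depolarization with thallium stimulus after 20 min compound exposure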
Kir21 block: Kir2.1 (mouse) channel inhibition. P35561. HEK293-Kir2.1, FluxOR thallium flux fluorescence; active compounds read low. B-score at 10 µM. 310,000 tested, 0.85% active;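 active = fluorescence ratio B-score at or below minus 3 SD of library scores, with starting-brightness B-score within 2 SD, cut at about -4.2 in these data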;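 note: channel flux triggered by added potassium and thallium sulfate stimulus; B-score of peak minus minimum fluorescence over baseline after thallium stimulus; more negative B-score means stronger Kir2.1 block with less thallium influx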
hERG protect: hERG (human) protection from proarrhythmic block; 310,000 tested, 0.51% active; activation (rescue from dofetilide block), less the hit threshold, % at 10 µM; Q12809; CHO-hERG, FluxOR thallium flux, dofetilide IC70 present;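 active = activation above the mean of controls blocked by dofetilide plus 5 SD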;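 note: thallium influx through hERG after potassium depolarization seen as dye fluorescence rise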
KCNK9 inh: inhibitors of human KCNK9 two-pore domain potassium channel; AID 488922; 310,000 tested, 1.2% active; B-score at 10 µM; HEK293 KCNK9, FluxOR thallium flux fluorescence; active compounds read low; Q9NPC2;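 active = ratio B-score over 3 SD below the library mean, with starting fluorescence within 5 SD of its mean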;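 note: negative B-score means less thallium flux so channel inhibition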
KCNK3 block: human KCNK3 channel inhibition, primary screen; O14649; CHO-KCNK3 thallium flux, FluxOR fluorescence; active compounds read low; B-score at 10 µM; 340,000 tested, 0.84% active; AID 602410;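 active = B-score under library mean minus 4 SD, starting fluorescence ratio at most library mean plus 5 SD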;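 note: more negative B-score means stronger inhibition of thallium flux through KCNK3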
Large screens that a line does not name were inactive. Rows were chosen to be rich in hits. Some 3.8% of all compounds tested hit in one or more screens of this group.

CCN(CC)CCNc1ccc(C)c2sc3ccc(O)cc3c(=O)c12	none (no result: KCNQ1 pot, KCNQ1 inh, Kir21 block, hERG protect, KCNK9 inh)
Cc1cccc(-c2nnc(NC(=O)c3ccc(Cl)cc3)o2)c1	KCNQ1 pot 9
CC(NC(=O)Nc1ccc(Cl)cc1)C1CCCO1 (centres undefined)	none
O=C(c1ccco1)N1CCN(C(=O)c2ccc(-c3ccccc3Cl)o2)CC1	none (no result: KCNQ1 pot, KCNQ1 inh, Kir21 block, hERG protect, KCNK9 inh)
C[C@@H]1CN([C@H](C)CO)C(=O)c2cccc(NS(=O)(=O)c3cccs3)c2O[C@H]1CN(C)Cc1ccccc1	none (no result: KCNQ1 pot, KCNQ1 inh, Kir21 block, hERG protect, KCNK9 inh)
O=C(Cc1cccc2ccccc12)NCC(=O)N1CCN(Cc2cccc(C(F)(F)F)c2)CC1	none (no result: KCNQ1 pot, KCNQ1 inh, Kir21 block, hERG protect, KCNK9 inh)
CN1CCN(c2ncc(CN3C(=O)c4ccccc4C3=O)s2)CC1	hERG protect 5.9
CCOC(=O)C1CCN(S(=O)(=O)c2ccc3[nH]c(=O)c(=O)[nH]c3c2)CC1	none
CCOC(=O)c1c(C)oc2c(F)c(F)c(F)c(F)c2c1=O	KCNQ1 inh 7
O=c1c(/C=C(\O)c2ccccc2)nc2ccccc2n1-c1ccccc1	KCNK9 inh -8.1
CCOc1cc(C2Nc3ccccc3C(=O)N2c2ccccc2OC)ccc1O (centres undefined)	hERG protect 18.5
O=C(O)c1ccc(Oc2ccccc2)o1	none
CCOC(=O)c1sc(NC(=O)Cc2ccc(C)cc2)nc1C	Kir21 block -4.35
Cc1ccc(C(=O)NCCN2C3=NC[C@@H](Cc4ccccc4)N3C[C@H]2Cc2ccc(O)cc2)cc1Br	Kir21 block -6.8
O=C(Nc1ccccc1N1CCN(c2ccc(F)cc2)CC1)C1CCCCC1	KCNK9 inh -6.7
O=C(NCc1nc2ccccc2[nH]1)c1ccc(Cl)c(S(=O)(=O)N2CCCC2)c1	none
CC(Oc1ccc(Br)cc1)C(=O)NCC1(N2CCCCC2)CCCCC1 (centres undefined)	none (no result: KCNQ1 pot, KCNQ1 inh, Kir21 block, hERG protect, KCNK9 inh)
CCOc1ccc(S(=O)(=O)N2CCC(C(=O)OC(C)C(=O)NC3CCCCC3C)CC2)cc1 (centres undefined)	none (no result: KCNQ1 pot, KCNQ1 inh, Kir21 block, hERG protect, KCNK9 inh)
O=C(C1CCCN(CCCc2ccccc2)C1)N1CCCCCC1 (centres undefined)	none
CCOC(=O)CNC1CC(=O)N(c2cccc(Cl)c2)C1=O (centres undefined)	hERG protect 5.3
Cc1ccc(CNC(=O)CSc2nnc(CNC(=O)c3ccccc3)o2)cc1	none
COc1cc(OC)cc(C(C)=O)c1	hERG protect 5.7
CCOc1cc(CNCCO)cc(Br)c1OCc1cccs1	Kir21 block -13
CCC(C)(C)n1nnnc1C(c1ccncc1)N1CCN(c2cccc(OC)c2)CC1 (centres undefined)	none
CC1(C)C(C=C(Cl)Cl)C1C(=O)Nc1ccc(S(=O)(=O)Nc2ncccn2)cc1 (centres undefined)	none
Cc1cccc(Oc2ccc(NC(=O)c3ccccc3C(=O)O)cc2)c1C	hERG protect 5.6
COc1cc(CNC2CCCCCCC2)cc(Cl)c1OC	none
COc1cc(C(=O)N2CCN(C/C=C/c3ccccc3)CC2)cc(OC)c1OC	none
Cc1ccc(NC(=O)c2ccc(C)cc2)cc1	none
Cc1ccc(S(=O)(=O)NNC(=S)NCC2CCCO2)cc1 (centres undefined)	none
COc1cc(NC(=O)CSc2c3c(nc4ccccc24)CCC3)cc(OC)c1OC	none
CC(C)c1cc(Br)ccc1OCCCN1C(=O)NC(C)(C)C1=O	Kir21 block -6.8
O=C(Nc1cc2c(cc1Br)OCCO2)c1ccc(=O)[nH]c1	none (no result: KCNQ1 pot, KCNQ1 inh, Kir21 block, hERG protect, KCNK9 inh)
Cn1ccnc1C(=O)c1cccc([N+](=O)[O-])c1	KCNQ1 pot 8
Cc1cc(O)c(C(C)C)cc1NC(=O)Nc1ccc([N+](=O)[O-])cc1	KCNK3 block -10 (no result: KCNQ1 pot, KCNQ1 inh, Kir21 block, hERG protect, KCNK9 inh)
O=C(c1cccc(S(=O)(=O)N2CCOCC2)c1)N(CCO)Cc1ccccc1	none
Cn1c(Sc2ccccc2Cl)c(C=O)c2ccccc21	KCNQ1 inh 11
Cn1cc([N+](=O)[O-])c(C(=O)N/N=C\c2c[nH]c3ccccc23)n1	none
CC(=O)Oc1ccc(-c2cccc(C(=O)OCC(=O)Nc3ccccc3Oc3ccccc3)c2)cc1	none
O=C(CNc1cc(S(=O)(=O)N2CCOCC2)ccc1N1CCCC1)N1CCc2ccccc21	none
CC(C)C(=O)Nc1ccc(C(=O)CSc2nnc(C3CC3)n2C2CC2)cc1	none (no result: KCNQ1 pot, KCNQ1 inh, Kir21 block, hERG protect, KCNK9 inh)
